Measured values of several laboratories.
Protocols differ between the studies behind these lines.
Target: Phosphatidylinositol 4-phosphate 5-kinase type-1 alpha (PIP5K1A, Homo sapiens, UniProt Q99755)

| Compound | assay | conditions | quantity | result |
| --- | --- | --- | --- | --- |
| COCCOc1nc(-c2ccc(Cl)nc2)nc2c1CN(C(=O)c1ncn3ccccc13)CC2 | cell-free assay, competition with immobilised ligand | 0.1 µM | remaining binding | 100% |
| CN1CC(Oc2cnc(C#N)cc2-c2ccn3nc(NC(=O)C4CC4)cc3c2)C1 | enzyme activity, inhibitor | 1 µM | inhibition | 0% |
| CCOCCn1cc(C(=O)Nc2ccc(-n3nc(-c4cccnc4)cc3C(F)(F)F)cn2)ccc1=O | cell-free assay, competition with immobilised ligand | 1 µM | remaining binding | 100% |
| COc1cc(Cl)c(C(=O)N[C@@H](CN[C@H]2CC[C@@H](N)CC2)Cc2ccc(C#N)cc2)cc1-c1ccc(CN[C@H](C)c2ccc(C)cc2)o1 | enzyme activity, inhibitor | 1 µM | remaining activity | 106% |
| O=C(CSc1nc2nccnc2c(=O)n1CCc1ccccc1)Nc1nccs1 | enzyme activity, inhibitor | 10 µM | inhibition | -2% |
| Cc1cc(NC(=O)c2cccc3cc(-c4cccc5[nH]nc(N)c45)ccc23)ccc1F | enzyme activity, inhibitor | 0.1 µM | activity vs control | 96% |
| Cc1ccc(NC(=O)c2ccc(C)c(C(F)(F)F)c2)cc1C#Cc1nn(C2CCC(O)CC2)c2ncnc(N)c12 (centres unmarked) | cell-free assay, inhibitor | 10 µM | remaining signal | 102% |
| CS(=O)(=O)Nc1cccc(-c2csc(NC(=O)CSc3nc4nccnc4c(=O)n3CCc3ccccc3)n2)c1 | enzyme activity, inhibitor | 10 µM | inhibition | -1% |
| Cc1cnc(NC2CCOCC2)nc1-n1cnc(C(=O)NC(CN)c2cc(F)cc(Cl)c2)c1 (centres unmarked) | enzyme activity, inhibitor, radiometric | 1 µM | remaining activity | 100% |
| Nc1ncnc2occ(-c3ccc(NC(=O)Nc4cc(C(F)(F)F)ccc4F)cc3)c12 | enzyme activity, inhibitor | 20 µM | remaining activity | 60% |
| Cc1ccc(C(=O)Nc2ccc(CN3CCN(C)CC3)c(C(F)(F)F)c2)cc1C#Cc1cnc2cccnn12 | enzyme activity, inhibitor | 23.5 nM | remaining activity | 79% |
